# Assay results published in ChEMBL document CHEMBL2407039 (Eur J Med Chem, 2013).
# Calls of active or inactive are those of the source. No cut-off for these calls is given here.
# Legend:
# DNA [1] = assay: Binding affinity to calf thymus DNA assessed as intercalation at 20 uM after 2 hrs by circular dichroism spectrophotometry; assay type: nucleic-acid assay; details: Bos taurus
# In short: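 Calf thymus DNA (100 µM) was incubated with compound (20 µM) in Tris-HCl buffer for 2 h at 25 °C. CD spectra were then analysed over 230–300 nm.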
# MDA-MB-231 = assay: Cytotoxicity against human MDA-MB-231 cells after 72 hrs by sulforhodamine B assay; assay type: functional, cell-based; details: MDA-MB-231, 72 h
# In short: (§1)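 Cells seeded and cultured overnight, then treated with increasing compound concentrations for 72 h. Fixed with 10% TCA, stained with sulforhodamine B, dye dissolved in 10 mM Tris-HCl, read at 515 nm. Inhibition taken relative to untreated control. IC50 by the Logit method; triplicate experiments.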
# [2] = molecular target: T1, Fibroblast growth factor receptor 1 (Homo sapiens, UniProt P11362); assay: Inhibition of FGFR1 (unknown origin) using poly (Glu, Tyr)4:1 as substrate by ELISA
# Target sequence in this assay (P11362 whole entry): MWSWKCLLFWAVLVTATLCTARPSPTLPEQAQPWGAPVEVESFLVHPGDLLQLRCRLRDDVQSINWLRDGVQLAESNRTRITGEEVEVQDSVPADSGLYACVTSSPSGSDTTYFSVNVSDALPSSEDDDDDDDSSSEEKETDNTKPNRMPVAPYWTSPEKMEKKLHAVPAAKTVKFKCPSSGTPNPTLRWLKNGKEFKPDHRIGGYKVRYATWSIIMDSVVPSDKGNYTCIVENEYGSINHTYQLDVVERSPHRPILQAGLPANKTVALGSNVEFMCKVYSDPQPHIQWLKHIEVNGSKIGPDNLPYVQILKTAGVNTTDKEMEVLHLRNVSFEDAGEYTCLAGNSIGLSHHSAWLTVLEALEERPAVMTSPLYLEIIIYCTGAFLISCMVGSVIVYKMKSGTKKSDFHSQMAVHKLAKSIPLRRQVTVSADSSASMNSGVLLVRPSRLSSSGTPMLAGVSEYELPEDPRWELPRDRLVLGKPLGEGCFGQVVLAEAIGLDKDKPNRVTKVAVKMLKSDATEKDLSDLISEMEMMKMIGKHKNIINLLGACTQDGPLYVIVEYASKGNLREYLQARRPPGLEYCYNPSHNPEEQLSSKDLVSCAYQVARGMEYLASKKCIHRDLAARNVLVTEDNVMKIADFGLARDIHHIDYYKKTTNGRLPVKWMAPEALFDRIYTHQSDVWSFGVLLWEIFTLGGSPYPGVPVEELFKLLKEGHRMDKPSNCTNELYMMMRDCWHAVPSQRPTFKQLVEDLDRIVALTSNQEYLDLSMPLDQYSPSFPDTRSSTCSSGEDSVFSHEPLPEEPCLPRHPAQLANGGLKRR
# [3] = molecular target: Platelet-derived growth factor receptor beta (Homo sapiens, UniProt P09619); assay: Inhibition of PDGFRbeta (unknown origin) using poly (Glu, Tyr)4:1 as substrate by ELISA
# [4] = molecular target: DNA topoisomerase 2-alpha (Homo sapiens) (UniProt P11388); assay: Inhibition of human topoisomerase 2 alpha-mediated decatenation of kinetoplast DNA at 100 uM after 30 mins by agarose gel electrophoresis in presence of ATP relative to control
# In short: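 ATP-dependent decatenation of 0.1 µg kinetoplast DNA by 1 unit of human topo IIα. Incubated 30 min at 37 °C in 50 mM Tris-HCl pH 8.0, 150 mM NaCl, 10 mM MgCl2, 2 mM ATP, 0.5 mM DTT. Gel images quantified by densitometry.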
# [5] = Cytotoxicity against human LO2 cells after 72 hrs by sulforhodamine B assay; assay type: cell-based; details: L02, 72 h; in short: as §1
# [6] = molecular target: Vascular endothelial growth factor receptor 2 (Homo sapiens, UniProt P35968); assay: Inhibition of KDR (unknown origin) using poly (Glu, Tyr)4:1 as substrate by ELISA
# [7] = molecular target: Platelet-derived growth factor receptor alpha (Homo sapiens, UniProt P16234); assay: Inhibition of PDGFRalpha (unknown origin) using poly (Glu, Tyr)4:1 as substrate by ELISA
# In short: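 ELISA on wells precoated with 2.5 µg/well poly(Glu,Tyr) 4:1. Reaction buffer was 50 mM HEPES pH 7.4, 20 mM MgCl2, 0.1 mM Na3VO4, 1 mM DTT, with 10 µM ATP; the reaction was started by adding kinase and run 1 h at 37 °C. Phosphotyrosine detected with PY99 and HRP anti-mouse IgG, o-phenylenediamine development, read at 490 nm.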
# A549 = assay: Cytotoxicity against human A549 cells after 72 hrs by sulforhodamine B assay; assay type: functional, cell-based; details: A549, 72 h; in short: as §1
# DNA [8] = assay: Binding affinity to calf thymus DNA assessed as intercalation at 10 uM after 1 hr by fluorescence spectrophotometry; assay type: nucleic-acid assay; details: Bos taurus
# In short: (§2)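 Fluorescence spectra were recorded at 25 °C. Compound was present at 10 µM with calf thymus DNA at 0–80 µM, in 20 mM Tris-HCl (pH 7.5) containing 1% DMSO.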
# [9] = Cytotoxicity against human GES-1 cells after 72 hrs by sulforhodamine B assay; assay type: cell-based; details: GES1, 72 h; in short: as §1
# HL-60 = assay: Cytotoxicity against human HL60 cells after 72 hrs by MTT assay; assay type: functional, cell-based; details: HL-60, 72 h
# In short: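 HL60 cells were treated with increasing compound concentrations for 72 h. MTT was then added for 4 h. Cells were lysed overnight at 37 °C in 10% SDS–5% isobutanol–12 mM HCl and read at 570 nm. Inhibition taken relative to control. IC50 by the Logit method; triplicate experiments.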
# [10] = Solubility of the compound in PBS buffer at PH 7.4 after 24 hrs by UV-Visible spectrophotometry; assay type: physicochemical
# DNA [11] = assay: Binding affinity to calf thymus DNA assessed as intercalation after 1 hr by fluorescence spectrophotometric analysis; assay type: nucleic-acid assay; details: Bos taurus; in short: as §2
# [12] = Antimigratory activity against human HMEC1 cells at 10 uM after 6 hrs by transwell Boyden chamber assay relative to control; assay type: functional; details: HMEC-1, 6 h
# In short: (§3)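 HMEC-1 suspension (5 × 10⁵ cells/mL) with compound or control was placed in the upper compartment of a transwell Boyden chamber. The lower compartment held MCDB131 with 20% FBS plus the same compound concentration. After 6 h at 37 °C, migrated cells were quantified by absorbance. Inhibition = [1 − (A compound − A blank)/(A control − A blank)] × 100%; mean ± SD, n = 3.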
# HMEC-1 [13] = assay: Antiangiogenic activity in human HMEC1 cells assessed as growth inhibition after 72 hrs by SRB assay; assay type: functional, cell-based
# In short: (§4)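 HMEC-1 cells seeded and cultured overnight, then exposed to graded compound concentrations for 72 h. Cells were fixed with 10% trichloroacetic acid and stained with sulforhodamine B. Dye was dissolved in 10 mM Tris-HCl and read at 515 nm. Inhibition = (1 − A515 treated/A515 control) × 100%.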
# [14] = Antiangiogenic activity in human HMEC1 cells assessed as growth inhibition at 20 uM after 72 hrs by SRB assay; assay type: functional; details: HMEC-1, 72 h, read-out: GI; in short: as §4
# HMEC-1 [15] = assay: Antimigratory activity against human HMEC1 cells after 6 hrs by transwell Boyden chamber assay; assay type: functional, cell-based; in short: as §3
# HMEC-1 [16] = assay: Antiangiogenic activity in human HMEC1 cells assessed as growth inhibition at <= 10 uM after 72 hrs by SRB assay; assay type: functional, cell-based; in short: as §4
# [17] = Antiangiogenic activity in human HMEC1 cells assessed as inhibition of serum-stimulated tube formation at 10 uM after 8 hrs by matrigel assay relative to control; assay type: functional; details: HMEC-1, 8 h
# In short: (§5)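 Matrigel was set in 96-well plates (37 °C, 1 h) and seeded with HMEC-1 at 1 × 10⁵ cells/mL. Cells were cultured 8 h at 37 °C in MCDB131 with 20% FBS containing compound or control. Tubes were counted in five random fields by phase-contrast microscopy. Inhibition = [1 − tubes compound/tubes control] × 100%; mean ± SD, n = 3.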
# [18] = molecular target: T1, Fibroblast growth factor receptor 1; assay: Inhibition of FGFR1 in human HMEC1 cells assessed as reduction of bFGF-induced Erk1/2 phosphorylation at Thr 202/204 at 1.25 to 2.5 uM incubated for 10 hrs prior to bFGF challenge measured after 10 mins by Western blotting analysis; assay type: cell-based
# In short: (§6)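 HMEC-1 cells were plated at 3 × 10⁵ cells/well and serum-starved 24 h. Cells were exposed to compound (10 h per the results text; methods state 12 h), then stimulated with 50 ng/mL bFGF for 10 min at 37 °C. Whole-cell lysates were run on 10% SDS-PAGE and blotted with antibodies to phospho-FGFR1, phospho-Erk and phospho-AKT, with GAPDH as loading control.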
# Target sequence in this assay (P11362 22-822 limits assumed): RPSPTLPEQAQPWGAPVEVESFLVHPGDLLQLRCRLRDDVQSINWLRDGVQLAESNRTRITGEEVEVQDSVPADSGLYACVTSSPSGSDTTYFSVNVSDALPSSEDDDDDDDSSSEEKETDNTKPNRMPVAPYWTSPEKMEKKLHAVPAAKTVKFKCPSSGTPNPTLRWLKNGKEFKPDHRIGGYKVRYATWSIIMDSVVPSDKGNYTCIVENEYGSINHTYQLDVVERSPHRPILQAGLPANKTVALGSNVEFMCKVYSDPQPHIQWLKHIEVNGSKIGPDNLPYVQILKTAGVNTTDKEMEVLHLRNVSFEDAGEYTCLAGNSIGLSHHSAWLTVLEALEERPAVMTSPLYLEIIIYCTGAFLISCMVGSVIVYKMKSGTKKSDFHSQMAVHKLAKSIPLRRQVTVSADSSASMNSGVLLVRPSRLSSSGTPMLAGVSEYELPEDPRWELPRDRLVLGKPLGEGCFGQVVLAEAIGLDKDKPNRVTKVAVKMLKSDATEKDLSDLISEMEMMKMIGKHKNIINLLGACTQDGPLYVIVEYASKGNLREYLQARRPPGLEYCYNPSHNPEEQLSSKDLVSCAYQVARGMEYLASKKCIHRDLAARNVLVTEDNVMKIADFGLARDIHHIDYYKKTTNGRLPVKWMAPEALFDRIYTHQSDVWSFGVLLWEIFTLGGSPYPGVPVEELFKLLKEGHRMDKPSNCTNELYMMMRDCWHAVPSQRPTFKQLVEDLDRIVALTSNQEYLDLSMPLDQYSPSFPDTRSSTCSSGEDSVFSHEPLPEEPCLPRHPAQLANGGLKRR
# [19] = Antiangiogenic activity in human HMEC1 cells assessed as growth inhibition at 40 uM after 72 hrs by SRB assay; assay type: functional; details: HMEC-1, 72 h, read-out: GI; in short: as §4
# [20] = Antiangiogenic activity in human HMEC1 cells assessed as inhibition of serum-stimulated tube formation at 5 uM after 8 hrs by matrigel assay relative to control; assay type: functional; details: HMEC-1, 8 h; in short: as §5
# HMEC-1 [21] = assay: Antiangiogenic activity in human HMEC1 cells assessed as inhibition of serum-stimulated tube formation after 8 hrs by matrigel assay; assay type: functional, cell-based; in short: as §5
# [22] = molecular target: T1, Fibroblast growth factor receptor 1; assay: Inhibition of FGFR1 in human HMEC1 cells assessed as reduction of bFGF-induced FGFR1 phosphorylation at Tyr 653/654 at 1.25 to 2.5 uM incubated for 10 hrs prior to bFGF challenge measured after 10 mins by Western blotting analysis; assay type: cell-based; in short: as §6
# Target sequence in this assay (P11362 22-822 limits assumed): as above
# [23] = molecular target: T1, Fibroblast growth factor receptor 1; assay: Inhibition of FGFR1 in human HMEC1 cells assessed as reduction of bFGF-induced AKT phosphorylation at Ser 473 at 1.25 to 5 uM incubated for 10 hrs prior to bFGF challenge measured after 10 mins by Western blotting analysis; assay type: cell-based; in short: as §6
# Target sequence in this assay (P11362 22-822 limits assumed): as above
# [24] = Antimigratory activity against human HMEC1 cells at 5 uM after 6 hrs by transwell Boyden chamber assay relative to control; assay type: functional; details: HMEC-1, 6 h; in short: as §3
# [25] = molecular target: T1, Fibroblast growth factor receptor 1; assay: Inhibition of FGFR1 in human HMEC1 cells assessed as inhibition of bFGF-induced FGFR1 phosphorylation at Tyr 653/654 incubated for 10 hrs prior to bFGF challenge measured after 10 mins by Western blotting analysis; assay type: cell-based; in short: as §6
# Target sequence in this assay (P11362 22-822 limits assumed): as above
# Chain of Platelet-derived growth factor receptor alpha (P16234 whole entry): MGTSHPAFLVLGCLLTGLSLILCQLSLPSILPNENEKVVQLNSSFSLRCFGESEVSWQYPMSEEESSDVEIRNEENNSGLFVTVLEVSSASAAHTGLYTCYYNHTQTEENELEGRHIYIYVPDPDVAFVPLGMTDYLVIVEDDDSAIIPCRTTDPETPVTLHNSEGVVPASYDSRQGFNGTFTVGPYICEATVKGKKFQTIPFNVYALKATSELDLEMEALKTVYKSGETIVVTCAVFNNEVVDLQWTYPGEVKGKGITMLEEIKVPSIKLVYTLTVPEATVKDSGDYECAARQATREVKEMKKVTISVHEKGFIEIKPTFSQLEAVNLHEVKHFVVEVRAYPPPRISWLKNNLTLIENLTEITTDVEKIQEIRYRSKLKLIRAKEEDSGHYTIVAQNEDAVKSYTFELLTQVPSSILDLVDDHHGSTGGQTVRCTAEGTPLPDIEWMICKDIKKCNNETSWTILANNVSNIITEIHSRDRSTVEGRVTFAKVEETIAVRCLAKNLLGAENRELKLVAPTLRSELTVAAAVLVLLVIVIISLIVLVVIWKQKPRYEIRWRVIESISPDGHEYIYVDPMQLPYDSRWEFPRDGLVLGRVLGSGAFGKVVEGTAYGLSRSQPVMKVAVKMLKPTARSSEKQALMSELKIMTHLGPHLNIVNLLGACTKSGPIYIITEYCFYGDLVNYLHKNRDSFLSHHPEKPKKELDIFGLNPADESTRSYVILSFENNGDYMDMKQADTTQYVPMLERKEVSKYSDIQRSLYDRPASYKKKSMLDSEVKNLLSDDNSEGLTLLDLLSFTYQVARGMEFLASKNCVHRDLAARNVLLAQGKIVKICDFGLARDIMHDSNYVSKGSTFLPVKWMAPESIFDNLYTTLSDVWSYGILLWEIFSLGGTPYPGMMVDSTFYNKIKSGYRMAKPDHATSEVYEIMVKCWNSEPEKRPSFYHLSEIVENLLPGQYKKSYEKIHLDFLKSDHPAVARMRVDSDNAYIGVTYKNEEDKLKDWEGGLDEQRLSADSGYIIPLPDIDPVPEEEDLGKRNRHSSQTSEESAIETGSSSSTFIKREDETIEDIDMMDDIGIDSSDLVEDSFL
# Chain of Vascular endothelial growth factor receptor 2 (P35968 whole entry): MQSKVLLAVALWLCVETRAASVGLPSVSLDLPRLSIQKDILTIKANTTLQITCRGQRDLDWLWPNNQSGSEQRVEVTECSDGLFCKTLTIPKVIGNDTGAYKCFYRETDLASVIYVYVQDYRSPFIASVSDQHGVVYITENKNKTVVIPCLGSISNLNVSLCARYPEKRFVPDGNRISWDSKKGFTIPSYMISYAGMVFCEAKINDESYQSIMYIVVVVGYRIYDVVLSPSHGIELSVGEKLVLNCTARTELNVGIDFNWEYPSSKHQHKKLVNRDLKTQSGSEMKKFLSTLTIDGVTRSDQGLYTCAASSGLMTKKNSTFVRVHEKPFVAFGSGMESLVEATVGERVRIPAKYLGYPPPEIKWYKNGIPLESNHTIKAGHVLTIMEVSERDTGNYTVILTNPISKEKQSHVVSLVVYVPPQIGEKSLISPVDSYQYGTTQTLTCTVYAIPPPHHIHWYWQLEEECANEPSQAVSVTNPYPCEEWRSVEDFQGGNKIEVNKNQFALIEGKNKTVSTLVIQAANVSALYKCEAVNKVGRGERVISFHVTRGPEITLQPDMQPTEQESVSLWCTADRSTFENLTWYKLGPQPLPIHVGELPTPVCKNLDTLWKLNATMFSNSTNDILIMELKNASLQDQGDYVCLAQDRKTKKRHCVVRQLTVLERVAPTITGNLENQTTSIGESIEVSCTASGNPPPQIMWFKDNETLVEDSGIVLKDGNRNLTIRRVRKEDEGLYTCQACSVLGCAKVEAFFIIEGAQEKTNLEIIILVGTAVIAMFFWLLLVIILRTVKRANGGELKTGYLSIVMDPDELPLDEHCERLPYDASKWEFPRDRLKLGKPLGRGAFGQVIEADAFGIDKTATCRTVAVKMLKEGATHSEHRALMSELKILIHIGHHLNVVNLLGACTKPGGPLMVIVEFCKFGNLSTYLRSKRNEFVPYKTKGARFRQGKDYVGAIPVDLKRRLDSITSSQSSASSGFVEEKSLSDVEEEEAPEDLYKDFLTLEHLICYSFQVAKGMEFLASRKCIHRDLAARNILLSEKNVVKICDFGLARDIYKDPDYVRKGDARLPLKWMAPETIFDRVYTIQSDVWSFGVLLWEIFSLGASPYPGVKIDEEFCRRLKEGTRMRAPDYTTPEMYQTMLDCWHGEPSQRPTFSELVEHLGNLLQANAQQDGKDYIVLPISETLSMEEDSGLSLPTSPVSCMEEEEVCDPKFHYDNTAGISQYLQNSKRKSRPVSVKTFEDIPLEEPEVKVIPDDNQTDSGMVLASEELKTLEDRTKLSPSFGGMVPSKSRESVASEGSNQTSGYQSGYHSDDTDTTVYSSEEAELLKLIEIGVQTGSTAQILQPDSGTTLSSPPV
Structure (SMILES),Activity (DNA [1]),IC50 [2],IC50 [3],inhibition [4],IC50 [6],IC50 [7],Activity (DNA [8]),solubility at 24 h [10],IC50 (MDA-MB-231),IC50 [5],IC50 (A549),IC50 [9],IC50 (HL-60),other results
CCCCCCCCCCCCCCCCN1C(=O)c2cccc3c(NCCNCCN(C)C)ccc(c23)C1=O,inactive,> 100 µM,> 50 µM,97.3%,> 100 µM,> 50 µM,inactive,16 µM,17.7 µM,> 50 µM,31.3 µM,> 50 µM,24.5 µM,–
CCN1C(=O)c2cccc3c(NCCNCCN(C)C)ccc(c23)C1=O,inactive,> 100 µM,> 100 µM,86.7%,> 100 µM,> 100 µM,–,46700 µM,24.3 µM,> 50 µM,31.4 µM,> 50 µM,17 µM,–
CN(C)CCN1C(=O)c2cccc3cc(N)cc(c23)C1=O [AMONAFIDE],–,–,–,97.5%,–,–,inactive,–,4.4 µM,13.8 µM,3.2 µM,21.6 µM,0.9 µM,Kb (DNA [11]): 2.1 ×10⁵ /M
CN(C)CCNCCNc1ccc2c3c(cccc13)C(=O)N(C)C2=O,inactive,> 100 µM,> 100 µM,97.1%,> 100 µM,> 100 µM,inactive,78400 µM,7.9 µM,13.6 µM,24.5 µM,> 50 µM,7.8 µM,Kb (DNA [11]): 1.3 ×10⁵ /M

# More lines, main results first:
Activity (DNA [1]),IC50 [2],IC50 [3],inhibition [4],IC50 [6],IC50 [7],Activity (DNA [8]),solubility at 24 h [10],Structure (SMILES),IC50 (MDA-MB-231),IC50 [5],IC50 (A549),IC50 [9],IC50 (HL-60),other results
inactive,> 100 µM,> 100 µM,94.3%,> 100 µM,> 100 µM,–,430 µM,CCCCCCN1C(=O)c2cccc3c(NCCNCCN(C)C)ccc(c23)C1=O,6.1 µM,> 50 µM,9.8 µM,46 µM,1.5 µM,–
inactive,28.8 µM,> 50 µM,96.6%,27.6 µM,26.2 µM,–,63 µM,CCCCCCCCCCCCN1C(=O)c2cccc3c(NCCNCCN(C)C)ccc(c23)C1=O,6.6 µM,> 50 µM,19.1 µM,> 50 µM,1.8 µM,–
inactive,18.1 µM,> 50 µM,99.8%,48.9 µM,> 100 µM,inactive,264 µM,CCCCCCCCN1C(=O)c2cccc3c(NCCNCCN(C)C)ccc(c23)C1=O,8.6 µM,> 50 µM,7.8 µM,> 50 µM,2.1 µM,inhibition at 10 µM [12]: 70%; growth inhibition (GI) (HMEC-1 [13]): Dose-dependent effect; inhibition of growth at 20 µM [14]: 68%; inhibition (HMEC-1 [15]): Dose-dependent effect; growth inhibition (GI) (HMEC-1 [16]): inactive; inhibition at 10 µM [17]: 70%; inhibition [18]: Active; inhibition of growth at 40 µM [19]: 99%; inhibition at 5 µM [20]: 30%; inhibition (HMEC-1 [21]): Dose-dependent effect; inhibition [22]: Active; inhibition [23]: Active; inhibition at 5 µM [24]: 55%; inhibition [25]: Dose-dependent effect
inactive,> 100 µM,> 100 µM,90.2%,> 100 µM,> 100 µM,–,15400 µM,CCCCN1C(=O)c2cccc3c(NCCNCCN(C)C)ccc(c23)C1=O,10.5 µM,> 50 µM,21.4 µM,> 50 µM,5.8 µM,–
